{"data": "Measured values gathered from unrelated publications", "target": "Mitogen-activated protein kinase 9 (MAPK9, Homo sapiens, UniProt P45984)", "note": "Protocols differ between the studies behind these lines."}
{"Structure (SMILES)": "O=C1Nc2ccc(Cl)cc2C1=Cc1cc(Cl)c(O)c(Cl)c1", "read-out": "cell-free assay", "tested at": "0.5 µM", "endpoint": "remaining signal", "result": "100%"}
{"Structure (SMILES)": "Nc1ncnc2occ(-c3ccc(NC(=O)Nc4cc(C(F)(F)F)ccc4F)cc3)c12", "read-out": "cell-free assay", "mode": "inhibitor", "tested at": "20 µM", "endpoint": "remaining signal", "result": "0%"}
{"Structure (SMILES)": "CC1(C)NC(=O)c2[nH]c3c(Cl)c(Cl)ccc3c2C1C#N (centres unmarked)", "read-out": "thermal stability", "method": "DSF", "tested at": "10 µM", "endpoint": "ΔTm", "result": "0.8 °C"}
{"Structure (SMILES)": "CC(C)(C)c1nc2c(s1)c1nc(N)ncc1c1ccc(NS(=O)(=O)c3c(F)cccc3F)c(F)c12", "read-out": "enzyme activity", "mode": "inhibitor", "method": "radiometric", "tested at": "1 µM", "endpoint": "remaining activity", "result": "95%"}
{"Structure (SMILES)": "CCN(CC)CCNC(=O)c1c(C)[nH]c(/C=C2\\C(=O)Nc3ccc(F)cc32)c1C", "read-out": "cell-free assay", "tested at": "0.5 µM", "endpoint": "remaining signal", "result": "96.7%"}
{"Structure (SMILES)": "FC(F)(F)c1ccc2c(c1)nc(-c1cccnc1)n2C1CC1", "read-out": "cell-free assay", "method": "competition with immobilised ligand", "tested at": "1 µM", "endpoint": "remaining binding", "result": "100%"}
{"Structure (SMILES)": "COc1cc(Nc2cnc(C#N)c(O[C@H](C)CN(C)C)n2)ncc1-c1cnn(C)c1", "read-out": "enzyme activity", "mode": "inhibitor", "method": "radiometric", "tested at": "1 µM", "endpoint": "remaining activity", "result": "98%"}
{"Structure (SMILES)": "N#CCCc1ccc2c(c1)-c1[nH]c3ccc([N+](=O)[O-])cc3c1CC(=O)N2", "read-out": "cell-free assay", "tested at": "0.5 µM", "endpoint": "remaining signal", "result": "97.1%"}
{"Structure (SMILES)": "Cc1cc(NC(=O)c2cccc3cc(-c4cccc5[nH]nc(N)c45)ccc23)ccc1F", "read-out": "enzyme activity", "mode": "inhibitor", "tested at": "0.1 µM", "endpoint": "activity vs control", "result": "86%"}
{"Structure (SMILES)": "CC(C)CC(=O)N1CCc2nc(-c3ccc(Br)cc3)nc(N(C)Cc3ccccc3)c2C1", "read-out": "cell-free assay", "method": "competition with immobilised ligand", "tested at": "0.1 µM", "endpoint": "remaining binding", "result": "72%"}
{"Structure (SMILES)": "CC(C)(O)[C@H]1CC[C@H](Nc2ccc3ncc(-c4cccc(C(F)(F)F)c4)n3n2)CC1", "read-out": "enzyme activity", "mode": "inhibitor", "tested at": "1 µM", "endpoint": "remaining activity", "result": "109%"}
{"Structure (SMILES)": "CC(=O)Nc1c(C(C)=O)c(=O)n(C)c2nc(-c3ccc(Cl)cc3Cl)c(-c3ccc(Cl)cc3)cc12", "read-out": "cell-free assay", "method": "competition with immobilised ligand", "tested at": "1 µM", "endpoint": "remaining binding", "result": "100%"}
{"Structure (SMILES)": "Cc1ccc(NC(=O)c2ccc(CN3CCN(C)CC3)cc2)cc1Nc1nc(-c2cccnc2)cs1", "read-out": "cell-free assay", "tested at": "0.5 µM", "endpoint": "remaining signal", "result": "110%"}
{"Structure (SMILES)": "Cc1sc(C(=O)NC2COC2)cc1-n1cc(NC(=O)Nc2c(F)cccc2Cl)cn1", "read-out": "enzyme activity", "mode": "inhibitor", "tested at": "10 µM", "endpoint": "remaining activity", "result": "51.9%"}
{"Structure (SMILES)": "C[C@@H](c1cccc(C#N)c1)n1cc(Cl)cc(C(N)=O)c1=N", "read-out": "cell-free assay", "method": "competition with immobilised ligand", "tested at": "1 µM", "endpoint": "remaining binding", "result": "82%"}
{"Structure (SMILES)": "CC(C)(C)C(=O)c1sc(NC2CCCCC2)nc1N", "read-out": "enzyme activity", "mode": "inhibitor", "tested at": "10 µM", "endpoint": "remaining activity", "result": "90%"}
{"Structure (SMILES)": "FC(F)c1nc2ccccc2n1-c1nc(N2CCOCC2)nc(N2CCOCC2)n1", "read-out": "enzyme activity", "mode": "inhibitor", "tested at": "10 µM", "endpoint": "remaining activity", "result": "87%"}
{"Structure (SMILES)": "O=C1CCc2cc(Nc3cc(OC4CCOCC4)c([N+](=O)[O-])cc3Cl)ccc2N1", "read-out": "cell-free assay", "method": "competition with immobilised ligand", "tested at": "1 µM", "endpoint": "remaining binding", "result": "86%"}
{"Structure (SMILES)": "Cn1c2c(Cl)c(Cl)ccc2c2cn[nH]c(=O)c21", "read-out": "thermal stability", "method": "DSF", "tested at": "10 µM", "endpoint": "ΔTm", "result": "0 °C"}
{"Structure (SMILES)": "O=C(Nc1cnn(-c2csc(C(=O)NC3COC3)c2)c1)Nc1ccccc1Cl", "read-out": "enzyme activity", "mode": "inhibitor", "tested at": "5 µM", "endpoint": "remaining activity", "result": "34.1%"}
{"Structure (SMILES)": "Nc1nc(NC2CCCCC2)sc1C(=O)c1ccccc1", "read-out": "enzyme activity", "mode": "inhibitor", "tested at": "10 µM", "endpoint": "remaining activity", "result": "39%"}
{"Structure (SMILES)": "COc1ccc2c(O[C@@H]3C[C@H]4C(=O)N[C@]5(C(=O)O)CC5/C=C\\CCCCC[C@H](NC(=O)OC5CCCC5)C(=O)N4C3)cc(-c3csc(NC(=O)C(C)C)n3)nc2c1C (some centres unmarked)", "read-out": "cell-free assay", "method": "competition with immobilised ligand", "tested at": "1 µM", "endpoint": "remaining binding", "result": "71%"}
{"Structure (SMILES)": "Cn1c2c(Cl)c(Cl)ccc2c2cc(N)[nH]c(=O)c21", "read-out": "thermal stability", "method": "DSF", "tested at": "10 µM", "endpoint": "ΔTm", "result": "0.7 °C"}
{"Structure (SMILES)": "COc1cc2ncnc(Nc3ccc(Oc4ccccc4)c(C)c3C)c2cc1OC", "read-out": "enzyme activity", "mode": "inhibitor", "tested at": "1 µM", "endpoint": "inhibition", "result": "7%"}
{"Structure (SMILES)": "CNC(=O)Nc1ccc2c(c1)CC[C@@]21OC(=O)N(CC(=O)N(Cc2ccc(F)cc2)[C@@H](C)C(F)(F)F)C1=O", "read-out": "cell-free assay", "method": "competition with immobilised ligand", "tested at": "1 µM", "endpoint": "remaining binding", "result": "70%"}
{"Structure (SMILES)": "CN1CCC2(CC1)NC(=O)c1c(c3ccc(Cl)c(Cl)c3n1C)C2C#N (racemic)", "read-out": "thermal stability", "method": "DSF", "tested at": "10 µM", "endpoint": "ΔTm", "result": "-0.2 °C"}
{"Structure (SMILES)": "Cc1cc(NC(=O)c2cccc(S(F)(F)(F)(F)F)c2)cc(-n2ccn3nc(-c4cccnc4)cc23)c1", "read-out": "cell-free assay", "method": "competition with immobilised ligand", "tested at": "1 µM", "endpoint": "remaining binding", "result": "76.9%"}
{"Structure (SMILES)": "Cn1c2c(c3ccc(Cl)c(Cl)c31)C(C#N)C(C)(C)NC2=O (centres unmarked)", "read-out": "thermal stability", "method": "DSF", "tested at": "10 µM", "endpoint": "ΔTm", "result": "0.4 °C"}
{"Structure (SMILES)": "Cc1cnc(NC2CCOCC2)nc1-n1cnc(C(=O)NC(CN)c2cc(F)cc(Cl)c2)c1 (centres unmarked)", "read-out": "enzyme activity", "mode": "inhibitor", "method": "radiometric", "tested at": "1 µM", "endpoint": "remaining activity", "result": "72%"}
{"Structure (SMILES)": "CC/C(=N\\NC(=O)NCc1cccc(O)c1)c1ccc(O)c(C)c1O", "read-out": "enzyme activity", "mode": "inhibitor", "tested at": "0.1 µM", "endpoint": "inhibition", "result": "-4.8%"}
{"Structure (SMILES)": "Cn1c2c(c3ccc(Cl)c(Cl)c31)C(C#N)C1(CCNCC1)NC2=O (racemic)", "read-out": "thermal stability", "method": "DSF", "tested at": "10 µM", "endpoint": "ΔTm", "result": "0.2 °C"}
{"Structure (SMILES)": "CNC(=O)c1cc(Oc2ccc(NC(=O)Nc3ccc(Cl)c(C(F)(F)F)c3)cc2)ccn1", "read-out": "enzyme activity", "mode": "inhibitor", "tested at": "10 µM", "endpoint": "inhibition", "result": "54%"}
